# Measured values: ChEMBL document CHEMBL1130077, “Synthesis and antitumor properties of N-[2-(dimethylamino)ethyl]carboxamide derivatives of fused tetracyclic quinolines and quinoxalines: a new class of putative topoisomerase inhibitors” (J Med Chem, 1997)
# Assay: Inhibitory concentration against Human Jurkat leukemia (JLC) cell proliferation
# Format: functional
# Conditions: not given
# How it was run: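 Human Jurkat leukemia (JL_C) cells at 3.75 × 10³ per well, cultured 4 days with drug. Sulforhodamine read-out. IC50 is the concentration reducing cell number to 50% of untreated controls. Duplicate independent assays, coefficient of variation 6.3%.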
row,SMILES,IC50
1,CN(C)CCNC(=O)c1cccc2nc3c(nc12)-c1ccccc1C3=O,1100 nM
2,CN(C)CCNC(=O)c1cccc2cc3[nH]c4ccccc4c3nc12,450 nM
3,COc1cccc2c1C(=O)c1c(O)c3c(c(O)c1C2=O)C[C@@](O)(C(=O)CO)C[C@@H]3O[C@H]1C[C@H](N)[C@H](O)[C@H](C)O1 [DOXORUBICIN],9.6 nM
4,CN(C)CCNC(=O)c1cccc2cc3ccccc3nc12,580 nM
5,CN(C)CCNC(=O)c1cccc2cc3c(nc12)-c1ccccc1S3(=O)=O,860 nM
6,CC[C@@]1(O)C(=O)OCc2c1cc1n(c2=O)Cc2cc3ccccc3nc2-1 [CAMPTOTHECIN],5.6 nM
7,CN(C)CCNC(=O)c1cccc2cc3sc4ccccc4c3nc12,170 nM
8,CN(C)CCNC(=O)c1cccc2cc3c(nc12)-c1ccccc1C3=O,180 nM
9,CN(C)CCNC(=O)c1cccc2[nH]c3c4ccccc4nc-3nc12,1400 nM
10,CN(C)CCNC(=O)c1cccc2cc3c(nc12)-c1ccccc1C3,320 nM
11,COc1cc(NS(C)(=O)=O)ccc1Nc1c2ccccc2nc2ccccc12 [AMSACRINE],37 nM
12,CN(C)CCNC(=O)c1cccc2cc3oc4ccccc4c3nc12,430 nM
13,CN(C)CCNC(=O)c1cccc2nc3c(nc12)-c1ccccc1C3,550 nM
14,CN(C)CCNC(=O)c1cccc2nc3c(nc12)oc1ccccc13,2600 nM
15,CN(C)CCNC(=O)c1cccc2c(C(=O)NCCN(C)C)c3sc4ccccc4c3nc12,34 nM
16,CN(C)CCNC(=O)c1cc(Cl)cc2nc3oc4ccccc4c3nc12,> 2000 nM
17,CN(C)CCNC(=O)c1cc(Cl)cc2[nH]c3nc4ccccc4c-3nc12,980 nM
18,CN(C)CCNC(=O)c1cccc2cc3c(nc12)C(=O)c1ccccc1-3,370 nM
19,CN(C)CCNC(=O)c1cc(Cl)cc2[nH]c3c4ccccc4nc-3nc12,300 nM
20,CN(C)CCNC(=O)c1cccc2nc3sc4ccccc4c3nc12,150 nM
21,COc1cc([C@@H]2c3cc4c(cc3[C@@H](O[C@@H]3O[C@@H]5CO[C@@H](C)O[C@H]5[C@H](O)[C@H]3O)[C@H]3COC(=O)[C@H]23)OCO4)cc(OC)c1O [ETOPOSIDE],160 nM
22,CN(C)CCNC(=O)c1cc(Cl)cc2nc3c(nc12)oc1ccccc13,1500 nM

# Assay: Inhibitory concentration against Murine Lewis lung carcinoma (LLC) cell proliferation
# Format: functional, cell-based
# Conditions: Mus musculus
# How it was run: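 Lewis lung carcinoma (LLTC) cells plated at 10³ per well and exposed to drug for 4 days. Growth was measured by sulforhodamine assay. IC50 is the concentration giving 50% of control cell number. Independent assays were run in duplicate, with a coefficient of variation of 12%.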
row,SMILES,IC50
1,CN(C)CCNC(=O)c1cccc2nc3c(nc12)-c1ccccc1C3=O,880 nM
2,CN(C)CCNC(=O)c1cccc2cc3[nH]c4ccccc4c3nc12,290 nM
3,COc1cccc2c1C(=O)c1c(O)c3c(c(O)c1C2=O)C[C@@](O)(C(=O)CO)C[C@@H]3O[C@H]1C[C@H](N)[C@H](O)[C@H](C)O1 [DOXORUBICIN],22 nM
4,CN(C)CCNC(=O)c1cccc2cc3c(nc12)-c1ccccc1S3(=O)=O,430 nM
5,CC[C@@]1(O)C(=O)OCc2c1cc1n(c2=O)Cc2cc3ccccc3nc2-1 [CAMPTOTHECIN],33 nM
6,CN(C)CCNC(=O)c1cccc2cc3sc4ccccc4c3nc12,66 nM
7,CN(C)CCNC(=O)c1cccc2cc3c(nc12)-c1ccccc1C3=O,91 nM
8,CN(C)CCNC(=O)c1cccc2[nH]c3c4ccccc4nc-3nc12,990 nM
9,CN(C)CCNC(=O)c1cccc2cc3c(nc12)-c1ccccc1C3,190 nM
10,COc1cc(NS(C)(=O)=O)ccc1Nc1c2ccccc2nc2ccccc12 [AMSACRINE],12 nM
11,CN(C)CCNC(=O)c1cccc2cc3oc4ccccc4c3nc12,210 nM
12,CN(C)CCNC(=O)c1cccc2nc3c(nc12)-c1ccccc1C3,390 nM
13,CN(C)CCNC(=O)c1cccc2nc3c(nc12)oc1ccccc13,1700 nM
14,CN(C)CCNC(=O)c1cccc2c(C(=O)NCCN(C)C)c3sc4ccccc4c3nc12,30 nM
15,CN(C)CCNC(=O)c1cc(Cl)cc2nc3oc4ccccc4c3nc12,> 2000 nM
16,CN(C)CCNC(=O)c1cc(Cl)cc2[nH]c3nc4ccccc4c-3nc12,700 nM
17,CN(C)CCNC(=O)c1cccc2cc3c(nc12)C(=O)c1ccccc1-3,150 nM
18,CN(C)CCNC(=O)c1cc(Cl)cc2[nH]c3c4ccccc4nc-3nc12,360 nM
19,CN(C)CCNC(=O)c1cccc2nc3sc4ccccc4c3nc12,110 nM
20,COc1cc([C@@H]2c3cc4c(cc3[C@@H](O[C@@H]3O[C@@H]5CO[C@@H](C)O[C@H]5[C@H](O)[C@H]3O)[C@H]3COC(=O)[C@H]23)OCO4)cc(OC)c1O [ETOPOSIDE],180 nM
21,CN(C)CCNC(=O)c1cc(Cl)cc2nc3c(nc12)oc1ccccc13,1400 nM

# Assay: Inhibitory concentration to reduce cell number to 50% of Murine P388 leukemia cell culture
# Format: functional, Mus musculus
# Conditions: not given
# How it was run: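 Murine P388 leukemia cells seeded at 4.5 × 10³ per well and grown 3 days with drug. Growth was read by [³H]TdR uptake. IC50 is the drug concentration that reduces cell number to 50% of control cultures. Independent assays were run in duplicate, with a coefficient of variation of 12%.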
row,SMILES,IC50
1,CN(C)CCNC(=O)c1cccc2nc3c(nc12)-c1ccccc1C3=O,700 nM
2,CN(C)CCNC(=O)c1cccc2cc3[nH]c4ccccc4c3nc12,370 nM
3,COc1cccc2c1C(=O)c1c(O)c3c(c(O)c1C2=O)C[C@@](O)(C(=O)CO)C[C@@H]3O[C@H]1C[C@H](N)[C@H](O)[C@H](C)O1 [DOXORUBICIN],15 nM
4,CN(C)CCNC(=O)c1cccc2cc3ccccc3nc12,98 nM
5,CN(C)CCNC(=O)c1cccc2cc3c(nc12)-c1ccccc1S3(=O)=O,1800 nM
6,CN(C)CCNC(=O)c1cccc2cc3sc4ccccc4c3nc12,46 nM
7,CN(C)CCNC(=O)c1cccc2cc3c(nc12)-c1ccccc1C3=O,130 nM
8,CN(C)CCNC(=O)c1cccc2[nH]c3c4ccccc4nc-3nc12,670 nM
9,CN(C)CCNC(=O)c1cccc2cc3c(nc12)-c1ccccc1C3,88 nM
10,COc1cc(NS(C)(=O)=O)ccc1Nc1c2ccccc2nc2ccccc12 [AMSACRINE],20 nM
11,CN(C)CCNC(=O)c1cccc2cc3oc4ccccc4c3nc12,170 nM
12,CN(C)CCNC(=O)c1cccc2nc3c(nc12)-c1ccccc1C3,360 nM
13,CN(C)CCNC(=O)c1cccc2nc3c(nc12)oc1ccccc13,2200 nM
14,CN(C)CCNC(=O)c1cccc2c(C(=O)NCCN(C)C)c3sc4ccccc4c3nc12,25 nM
15,CN(C)CCNC(=O)c1cc(Cl)cc2nc3oc4ccccc4c3nc12,5800 nM
16,CN(C)CCNC(=O)c1cc(Cl)cc2[nH]c3nc4ccccc4c-3nc12,1600 nM
17,CN(C)CCNC(=O)c1cccc2cc3c(nc12)C(=O)c1ccccc1-3,85 nM
18,CN(C)CCNC(=O)c1cc(Cl)cc2[nH]c3c4ccccc4nc-3nc12,15000 nM
19,CN(C)CCNC(=O)c1cccc2nc3sc4ccccc4c3nc12,100 nM
20,COc1cc([C@@H]2c3cc4c(cc3[C@@H](O[C@@H]3O[C@@H]5CO[C@@H](C)O[C@H]5[C@H](O)[C@H]3O)[C@H]3COC(=O)[C@H]23)OCO4)cc(OC)c1O [ETOPOSIDE],25 nM
21,CN(C)CCNC(=O)c1cc(Cl)cc2nc3c(nc12)oc1ccccc13,6800 nM

# Assay: Ratio of inhibitory concentration of Human Jurkat leukemia A (JLA) and Human Jurkat leukemia C (JLC)
# Format: functional
# Conditions: not given
# How it was run: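 Human Jurkat leukemia cells (JLC) and their amsacrine-resistant derivative (JLA) were seeded at 3.75 × 10³ cells/well and grown 4 days with drug. Growth was read by sulforhodamine assay. IC50 is the drug level cutting cell number to 50% of control cultures; the ratio is IC50(JLA)/IC50(JLC). Independent assays were run in duplicate; CVs were 9.3% (JLA) and 6.3% (JLC).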
row,SMILES,IC50 ratio
1,CN(C)CCNC(=O)c1cccc2nc3c(nc12)-c1ccccc1C3=O,1
2,CN(C)CCNC(=O)c1cccc2cc3[nH]c4ccccc4c3nc12,1
3,COc1cccc2c1C(=O)c1c(O)c3c(c(O)c1C2=O)C[C@@](O)(C(=O)CO)C[C@@H]3O[C@H]1C[C@H](N)[C@H](O)[C@H](C)O1 [DOXORUBICIN],4.4
4,CN(C)CCNC(=O)c1cccc2cc3c(nc12)-c1ccccc1S3(=O)=O,3.2
5,CC[C@@]1(O)C(=O)OCc2c1cc1n(c2=O)Cc2cc3ccccc3nc2-1 [CAMPTOTHECIN],2
6,CN(C)CCNC(=O)c1cccc2cc3sc4ccccc4c3nc12,1.5
7,CN(C)CCNC(=O)c1cccc2cc3c(nc12)-c1ccccc1C3=O,1.2
8,CN(C)CCNC(=O)c1cccc2[nH]c3c4ccccc4nc-3nc12,0.9
9,CN(C)CCNC(=O)c1cccc2cc3c(nc12)-c1ccccc1C3,1.8
10,COc1cc(NS(C)(=O)=O)ccc1Nc1c2ccccc2nc2ccccc12 [AMSACRINE],85
11,CN(C)CCNC(=O)c1cccc2cc3oc4ccccc4c3nc12,1.2
12,CN(C)CCNC(=O)c1cccc2nc3c(nc12)-c1ccccc1C3,1
13,CN(C)CCNC(=O)c1cccc2nc3c(nc12)oc1ccccc13,1
14,CN(C)CCNC(=O)c1cccc2c(C(=O)NCCN(C)C)c3sc4ccccc4c3nc12,0.5
15,CN(C)CCNC(=O)c1cc(Cl)cc2[nH]c3nc4ccccc4c-3nc12,0.8
16,CN(C)CCNC(=O)c1cccc2cc3c(nc12)C(=O)c1ccccc1-3,0.9
17,CN(C)CCNC(=O)c1cc(Cl)cc2[nH]c3c4ccccc4nc-3nc12,1.2
18,CN(C)CCNC(=O)c1cccc2nc3sc4ccccc4c3nc12,1.9
19,COc1cc([C@@H]2c3cc4c(cc3[C@@H](O[C@@H]3O[C@@H]5CO[C@@H](C)O[C@H]5[C@H](O)[C@H]3O)[C@H]3COC(=O)[C@H]23)OCO4)cc(OC)c1O [ETOPOSIDE],13
20,CN(C)CCNC(=O)c1cc(Cl)cc2nc3c(nc12)oc1ccccc13,1.2

# Assay: Ratio of inhibitory concentration of Human Jurkat leukemia D (JLD) and Human Jurkat leukemia C (JLC)
# Format: functional
# Conditions: not given
# How it was run: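 Parental Jurkat (JL_C) and its amsacrine-resistant (JL_A) and doxorubicin-resistant (JL_D) derivatives, each seeded at 3.75 × 10³ per well for 4 days of drug exposure. Sulforhodamine assay gave IC50 (50% of control cell number). The ratio is resistant-line IC50 over JL_C IC50. Duplicate assays; coefficients of variation 9.3% (JL_A) and 5.7% (JL_D).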
row,SMILES,IC50 ratio
1,CN(C)CCNC(=O)c1cccc2nc3c(nc12)-c1ccccc1C3=O,1.1
2,CN(C)CCNC(=O)c1cccc2cc3[nH]c4ccccc4c3nc12,1.1
3,COc1cccc2c1C(=O)c1c(O)c3c(c(O)c1C2=O)C[C@@](O)(C(=O)CO)C[C@@H]3O[C@H]1C[C@H](N)[C@H](O)[C@H](C)O1 [DOXORUBICIN],90
4,CN(C)CCNC(=O)c1cccc2cc3c(nc12)-c1ccccc1S3(=O)=O,4.2
5,CC[C@@]1(O)C(=O)OCc2c1cc1n(c2=O)Cc2cc3ccccc3nc2-1 [CAMPTOTHECIN],1.4
6,CN(C)CCNC(=O)c1cccc2cc3sc4ccccc4c3nc12,1.6
7,CN(C)CCNC(=O)c1cccc2cc3c(nc12)-c1ccccc1C3=O,0.9
8,CN(C)CCNC(=O)c1cccc2[nH]c3c4ccccc4nc-3nc12,1
9,CN(C)CCNC(=O)c1cccc2cc3c(nc12)-c1ccccc1C3,1.9
10,COc1cc(NS(C)(=O)=O)ccc1Nc1c2ccccc2nc2ccccc12 [AMSACRINE],74
11,CN(C)CCNC(=O)c1cccc2cc3oc4ccccc4c3nc12,1.2
12,CN(C)CCNC(=O)c1cccc2nc3c(nc12)-c1ccccc1C3,1
13,CN(C)CCNC(=O)c1cccc2nc3c(nc12)oc1ccccc13,1
14,CN(C)CCNC(=O)c1cccc2c(C(=O)NCCN(C)C)c3sc4ccccc4c3nc12,0.9
15,CN(C)CCNC(=O)c1cc(Cl)cc2[nH]c3nc4ccccc4c-3nc12,0.9
16,CN(C)CCNC(=O)c1cccc2cc3c(nc12)C(=O)c1ccccc1-3,0.9
17,CN(C)CCNC(=O)c1cc(Cl)cc2[nH]c3c4ccccc4nc-3nc12,1.3
18,CN(C)CCNC(=O)c1cccc2nc3sc4ccccc4c3nc12,2.7
19,COc1cc([C@@H]2c3cc4c(cc3[C@@H](O[C@@H]3O[C@@H]5CO[C@@H](C)O[C@H]5[C@H](O)[C@H]3O)[C@H]3COC(=O)[C@H]23)OCO4)cc(OC)c1O [ETOPOSIDE],90
20,CN(C)CCNC(=O)c1cc(Cl)cc2nc3c(nc12)oc1ccccc13,> 1.3
